A selection: hits, their analogues and other compounds. The true share with any hit is near 1.9%.
NPY-Y1 PAM-ag = potentiators or agonists of human neuropeptide Y receptor Y1 | P25929 | NPY-Y1 expressing cells, potentiator/agonist activation | activation, % at 3.6 µM | actives 0.37% (n = 220,000); in the data active = activation above about 33%, passing the limit was not always enough;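 also: cells stimulated with NPY at EC10 then isoproterenol at EC100; 0% = low agonist plus stimulus and 100% = saturating agonist plus stimulus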
NPY2 pot ag = potentiates or activates human NPY-Y2 receptor. P49146. cells expressing NPY-Y2, potentiator/agonist read-out. activation, % at 3.6 µM. actives 0.45% (n = 220,000); in the data active = activation above about 27%;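 also: cells stimulated with NPY near EC25 plus isoproterenol at EC100; 0% = vehicle plus submaximal agonist and 100% = vehicle plus saturating agonist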
Target sequence (P49146 whole entry, looked up): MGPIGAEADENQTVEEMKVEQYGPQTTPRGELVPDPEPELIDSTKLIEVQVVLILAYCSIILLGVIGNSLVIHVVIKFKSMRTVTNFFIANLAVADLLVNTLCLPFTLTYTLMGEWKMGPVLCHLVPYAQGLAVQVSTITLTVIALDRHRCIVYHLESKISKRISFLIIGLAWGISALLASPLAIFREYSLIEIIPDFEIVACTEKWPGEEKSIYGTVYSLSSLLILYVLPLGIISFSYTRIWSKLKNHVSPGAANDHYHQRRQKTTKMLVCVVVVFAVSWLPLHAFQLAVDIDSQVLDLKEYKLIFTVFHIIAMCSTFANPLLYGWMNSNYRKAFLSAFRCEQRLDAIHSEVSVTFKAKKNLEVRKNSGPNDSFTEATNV
NPY-Y1 antag = blocks the human neuropeptide Y Y1 receptor; P25929; HEK293-CNG Y1 cells, membrane potential fluorescence; NPY at EC95, then isoproterenol; inhibition, % at 3.6 µM; actives 1% (n = 200,000); AID 1040;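 active = inhibition above the campaign mean inhibition of all tested compounds plus 3 SD, cut at about 20% in these data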;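 also: 0% = DMSO wells given NPY plus isoproterenol and 100% = isoproterenol alone without NPY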
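Test system: HEK293 cells co-expressing NPY Y1 receptor and cyclic-nucleotide gated channel; Also added: NPY (25 nM), isoproterenol (1 µM), Ro 20-1724 (25 µM); Compound dosing: one concentration, 3.6 µM, in 0.4% DMSO; Timing: dye 3 h, compound 60 min room temperature, stimulation 45 min; Technique: Membrane-potential fluorescent dye readout.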
NPY Y2 blocker = antagonists of human neuropeptide Y receptor Y2; P49146; NPY-Y2 expressing cells, antagonist mode; inhibition, % at 2.7 µM; actives 0.99% (n = 140,000); AID 793;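 also: 0% = vehicle with agonist challenge and 100% = reference antagonist with challenge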
NPY1 antag conf = human NPY-Y1 antagonism, confirmation. shares compounds with NPY-Y1 antag. HEK293-CNG NPY-Y1, membrane potential fluorescence, cAMP; NPY challenge against isoproterenol-raised cAMP. inhibition, % at 3.6 µM. actives 21% (n = 1,200). AID 1254; in the data active = inhibition above about 20%;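 also: 0% = vehicle with agonist plus stimulus and 100% = stimulus alone without agonist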
NPY2 antag ctr = antagonizes human NPY-Y2, counter-screen to NPY-Y1 antagonists; inhibition, % at 3.6 µM; actives 28% (n = 1,200); shares compounds with NPY-Y1 antag; HEK293 NPY-Y2 CNG membrane potential fluorescence, antagonism; cells given NPY, then isoproterenol; AID 1255;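 also: 0% = DMSO with agonist challenge and 100% = reference antagonist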
Numbers without * were called inactive; / = not tested or not shown; ! = not active in a repeat. Rule as the data show it, unless noted: active = inhibition above about 17%; inactive = the rest.

SMILES	NPY-Y1 PAM-ag	NPY2 pot ag	NPY-Y1 antag	NPY Y2 blocker	NPY1 antag conf	NPY2 antag ctr
CSc1nsc(SCC(=O)N2CCN(c3ccccc3)CC2)n1	-45	-35	29*	14	12	7
Cc1cc(C)c(CN2CCC(CO)(CCOc3ccccc3)CC2)cc1C	-36	-35	30*	/	9	23*
O=C(NC1CCCCC1)C(c1ccncc1)N(Cc1ccc2c(c1)OCO2)C(=O)c1cnsn1 (stereo not given)	-24	-7	25*	11	28*	17
CCC/C=C(\CCC)C(NC(=O)OCC(C)C)c1ccc(C(=O)OC)cc1 (stereo not given)	-41	-7	22*	14	27*	26*
CCN(CC)S(=O)(=O)c1cccc(-c2n[nH]c(=S)n2/N=C/c2ccc(OC)cc2)c1	-8	8	8	6	/	/
CCCC(C)C(=O)Nc1nc(C)c(-c2csc(Nc3ccccc3OC)n2)s1 (stereo not given)	2	-14	24*	9	13	6
CCCCCCOc1ccc(C(CC(N)=O)C(=O)O)cc1 (stereo not given)	15	0	1	/	/	/
C[n+]1c2n(c3ccccc31)N=C(c1cc(C(C)(C)C)c(O)c(C(C)(C)C)c1)CS2	-32	-28	65*	/	48*	39*
COCCCNCCCCOc1c(Cl)cc(C)cc1Br	-39	-10	31*	7	7	13
Cc1ccc(NC(=O)CCC(=O)NNC(=O)COc2cccc3ccccc23)c(C)c1	-12	-19	0	10	/	/
Cc1c(N=C2SCC(=O)N2/N=C/c2ccccc2)c(=O)n(-c2ccccc2)n1C	5	-1	-5	-3	/	/
O=C(Cc1ccccc1)N1CCc2ccccc21	-10	-13	4	4	/	/
O=S(=O)(c1cccc2cccnc12)N1CCN(Cc2ccccc2)CC1	2	-2	2	/	/	/
CC(C)=C(NC(=O)c1ccccc1)C(=O)N1CCOCC1	13	13	22*	2	-2	0
COc1cc(C(=O)Nc2nnc(C3CC3)s2)ccc1OCc1c(C)noc1C	4	4	0	/	/	/
CCCCCCCn1c2c(c(=N)c3ccccc31)CCC2	-90	-37	66*	/	60*	62*
COc1ccccc1-n1cnc2cc(NCc3cccs3)ccc21	1	-5	21*	10	9	20*
CN1CCN(c2nc(-c3cccnc3)nc3scc(-c4ccccc4)c23)CC1	-38	-23	28*	/	7	13
CC(/C=C/c1ccc2c(c1)OCO2)=N\NC(=O)c1ccccc1	-15	4	24*	/	1	5
COCCn1c(C(C)C)nc2ccccc21	18	4	/	/	/	/
CCOC(=O)c1nn(-c2ccccc2)c(C#N)c1N	-14	-6	-7	/	/	/
CCc1ccccc1N1C(=O)[C@@H]2Cc3ccccc3CN2C1=O	7	-6	/	/	/	/
COc1ccc(NC(=S)N(CCc2c(C)[nH]c3ccc(C)cc23)Cc2cccs2)cc1	1	-4	1	0	/	/
COc1ccc(NC2c3ccccc3C(=O)N2Cc2ccc3c(c2)OCO3)cc1 (stereo not given)	-15	-5	/	/	/	/
Cc1ccc(Nc2nc(-c3c(C)nc4ncccn34)cs2)cc1	-3	-10	24*	10	0	12
SMILES	NPY-Y1 PAM-ag	NPY2 pot ag	NPY-Y1 antag	NPY Y2 blocker	NPY1 antag conf	NPY2 antag ctr
CCOC(=O)C1CCN(C(=O)CCS(=O)(=O)c2ccc3c(c2)CC(C)N3C(=O)CC)CC1 (stereo not given)	-6	12	37*	/	3	3
CCOC(=O)Nc1nc(-c2ccccc2)c(C(=O)c2ccccc2)s1	-20	-18	36*	16	5	21*
COc1ccc2c(c1)CCCC21NC(=O)NC1=O (stereo not given)	2	9	2	0	/	/
CCN(CC)c1ncnc2scc(C3COc4ccccc4O3)c12 (stereo not given)	-36	-16	38*	15	16	8
Cc1cc([N+](=O)[O-])nn1Cc1ccc(C(=O)N/N=C/c2ccc(N(C)C)cc2)cc1	24	-27	/	/	/	/
C=CCN1C(=O)C(CC(=O)Nc2ccc(OCCC)cc2)N(CCCN2CCN(Cc3ccccc3)CC2)C1=S (stereo not given)	20	13	-11	/	/	/
CCn1c(O)c(N=NC(=O)c2ccc(CSc3nncn3C)cc2)c2ccccc21	25	6	1	1	/	/
Cc1ccccc1Oc1cc(NC(=O)Cn2cnc([N+](=O)[O-])c2)cc([N+](=O)[O-])c1	32	16	25*	/	-5	-5
COc1ccc(-n2nc(C(=O)N3CCN(Cc4ccc5c(c4)OCO5)CC3)c3ccccc3c2=O)cc1	10	8	-1	17	/	/
CC(=O)Nc1cc(C)c(S(C)(=O)=O)c(C)c1	-9	-3	2	0	/	/
Cc1ccc(-c2cc3cccc[n+]3cc2-c2ccc(C)cc2)cc1	-62	-16	22*	14	32*	21*
N#Cc1c(NC(=S)NC(=O)c2ccccc2)sc2c1CCCC2	-10	8	-5	1	/	/
CCN(CC)C(=S)SC1CCCCN(C(=O)c2ccccc2)C1=O (stereo not given)	-18	-5	/	/	/	/
CCC(=O)NC(NC(=S)Nc1c(C)n(C)n(-c2ccccc2)c1=O)C(Cl)(Cl)Cl (stereo not given)	10	-6	2	1	/	/
COc1cc(C)c(C)cc1S(=O)(=O)N1CCN(Cc2ccc3c(c2)OCO3)CC1	-43	-23	24*	11	13	11
CCn1nc(C)c(CN2CCCC(CO)(Cc3cccc(Cl)c3)C2)c1C (stereo not given)	-8	0	-1	/	/	/
CCN(CC)c1ccc2c(c1)OC(N)=C(C#N)C2c1cccnc1 (stereo not given)	-11	-12	27*	6	6	15
CCN(CC)C(=O)CSc1nc(N)c(C#N)c(-c2cccs2)c1C#N	-19	-4	-6	2	/	/
CCCCN(CCCC)c1cc(C)nc(-c2ccccc2O)n1	-6	-11	22*	10	16	17
O=C1Nc2ccc(Cl)cc2[C@@](C#CC2CC2)(C(F)(F)F)O1	30	20	-9	/	/	/
CCCc1cc(C(=O)OC)c(NC(=O)c2cc(C)on2)s1	-20	8	20*	2	8	5
COc1ccc(/C=C/C(=O)NC(=S)NN2CCCCC2c2cccnc2)cc1OC (stereo not given)	-13	-15	10	3	/	/
O=C(c1cc(-c2cccs2)on1)N1CCN(c2ccccc2)CC1	-32	-22	25*	13	8	9
CN(C)CC(=O)Nc1nc(-c2ccccc2)cs1	-15	-19	5	1	/	/
CCC(C)(C)NC(=O)c1ccc(S(=O)(=O)N2CCCCCC2)cc1	-12	-10	-1	/	/	/
CC(C)(C)C(=O)/C=C/c1ccc(Oc2ccccc2)cc1	-4	-30	/	/	/	/

Bioassay records from PubChem.
